Laboratory results published in ChEMBL document CHEMBL4219167, “Disulfiram-based disulfides as narrow-spectrum antibacterial agents” (Bioorg Med Chem Lett, 2018).
pIC50: −log10 of the molar value. ≈ marks a conversion by molar mass, not a printed value.

Key:
Staphylococcus aureus [1] = assay: Antibacterial activity against methicillin-resistant Staphylococcus aureus COL after 20 hrs by broth microdilution assay; assay type: functional
Streptococcus pyogenes = assay: Antibacterial activity against Streptococcus pyogenes H293 after 20 hrs by broth microdilution assay; assay type: functional; conditions: H293, 20 h
Staphylococcus aureus [2] = assay: Antibacterial activity against vancomycin-resistant Staphylococcus aureus HIP14300 after 20 hrs by broth microdilution assay; assay type: functional; conditions: HIP14300, 20 h
Staphylococcus aureus [3] = assay: Antibacterial activity against vancomycin-intermediate resistant Staphylococcus aureus AR-217 after 20 hrs by broth microdilution assay; assay type: functional; conditions: AR-217, 20 h
Streptococcus pneumoniae = assay: Antibacterial activity against Streptococcus pneumoniae TCH8431 after 20 hrs by broth microdilution assay; assay type: functional; conditions: TCH8431, 20 h
[4] = test system: Staphylococcus epidermidis; assay: Antibacterial activity against vancomycin-intermediate resistant Staphylococcus epidermidis NRS6 after 20 hrs by broth microdilution assay; assay type: functional; conditions: NRS6, 20 h
Streptococcus agalactiae = assay: Antibacterial activity against Streptococcus agalactiae SGBS005 after 20 hrs by broth microdilution assay; assay type: functional; conditions: SGBS005, 20 h
Enterococcus faecium = assay: Antibacterial activity against vancomycin-resistant Enterococcus faecium ATCC 700221 after 20 hrs by broth microdilution assay; assay type: functional; conditions: ATCC 700221, 20 h
Procedure, shortened: (§1)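 Brain heart infusion broth at 37°C; E. faecium under 5% CO2. Cells at 0.5 McFarland are diluted 1:100 and exposed to serial dilutions (DMSO stocks 1 mM or 1 mg/mL; controls in water).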

Escherichia coli = assay: Antibacterial activity against Escherichia coli DC10B after 20 hrs by broth microdilution assay; assay type: functional
Procedure, shortened: (§2)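 Medium is tryptic soy broth, 37°C. Overnight culture is adjusted to 0.5 McFarland, diluted 1:100 and exposed to serial dilutions (test agents from 1 mM or 1 mg/mL DMSO stocks; control antibiotics in water). Incubation lasts 20 h. MIC is the lowest concentration with no visible growth.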

Brucella neotomae = assay: Antibacterial activity against Brucella neotomae 5K33 after 20 hrs by broth microdilution assay; assay type: functional; conditions: 5K33, 20 h
Corynebacterium striatum = assay: Antibacterial activity against Corynebacterium striatum FS-1 after 20 hrs by broth microdilution assay; assay type: functional; conditions: FS-1, 20 h
Burkholderia cepacia = assay: Antibacterial activity against Burkholderia cepacia UCB 717 after 20 hrs by broth microdilution assay; assay type: functional; conditions: UCB 717, 20 h; procedure, shortened: as §2
Proteus mirabilis = assay: Antibacterial activity against Proteus mirabilis HM-752 after 20 hrs by broth microdilution assay; assay type: functional; conditions: HM-752, 20 h; procedure, shortened: as §2
Pseudomonas aeruginosa = assay: Antibacterial activity against Pseudomonas aeruginosa ATCC 15442 after 20 hrs by broth microdilution assay; assay type: functional; conditions: ATCC 15442, 20 h; procedure, shortened: as §2
Bacillus anthracis [5] = assay: Antibacterial activity against Bacillus anthracis UM23-1 after 20 hrs by broth microdilution assay; assay type: functional; conditions: UM23-1, 20 h
Bacillus anthracis [6] = assay: Antibacterial activity against Bacillus anthracis Sterne 34F2 after 20 hrs by broth microdilution assay; assay type: functional; conditions: Sterne 34F2, 20 h
Francisella tularensis = assay: Antibacterial activity against Francisella tularensis Utah 112 after 20 hrs by broth microdilution assay; assay type: functional; conditions: Utah 112, 20 h
[7] = test system: Yersinia pseudotuberculosis; assay: Antibacterial activity against Yersinia pseudotuberculosis P61 after 20 hrs by broth microdilution assay; assay type: functional; conditions: P61, 20 h
Procedure, shortened: (§3)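 Yersinia cultured in tryptic soy broth at 28°C. A 0.5 McFarland suspension diluted 1:100 receives serial dilutions of agents from 1 mM or 1 mg/mL DMSO stocks; control antibiotics are in water.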

Citrobacter freundii = assay: Antibacterial activity against Citrobacter freundii 4_7_47CFAA after 20 hrs by broth microdilution assay; assay type: functional
Procedure, shortened: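 Brucella broth, 37°C, 5% CO2. Inoculum is 0.5 McFarland diluted 1:100, with serial drug dilutions from DMSO stocks (1 mM or 1 mg/mL) and control antibiotics in water.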

Burkholderia multivorans = assay: Antibacterial activity against Burkholderia multivorans CF2 after 20 hrs by broth microdilution assay; assay type: functional; conditions: CF2, 20 h; procedure, shortened: as §2
Bacillus anthracis [8] = assay: Antibacterial activity against Bacillus anthracis Ames 35 after 20 hrs by broth microdilution assay; assay type: functional; conditions: Ames 35, 20 h
Vibrio cholerae = assay: Antibacterial activity against Vibrio cholerae TS D4 after 20 hrs by Todd Hewitt broth broth microdilution method; assay type: functional; conditions: TS D4, 20 h
Bacillus anthracis [9] = assay: Antibacterial activity against Bacillus anthracis Weybridge after 20 hrs by broth microdilution assay; assay type: functional
Yersinia pestis [10] = assay: Antibacterial activity against Yersinia pestis Kuma D7 after 20 hrs by broth microdilution assay; assay type: functional; conditions: Kuma D7, 20 h
Yersinia enterocolitica = assay: Antibacterial activity against Yersinia enterocolitica WA-314 after 20 hrs by broth microdilution assay; assay type: functional; conditions: WA-314, 20 h; procedure, shortened: as §3
Klebsiella pneumoniae = assay: Antibacterial activity against Klebsiella pneumoniae 700603 after 20 hrs by broth microdilution assay; assay type: functional; conditions: Klebsiella pneumoniae, 700603, 20 h; procedure, shortened: as §2
Micrococcus luteus = assay: Antibacterial activity against Micrococcus luteus SK58 after 20 hrs by broth microdilution assay; assay type: functional; conditions: SK58, 20 h
Bacillus cereus = assay: Antibacterial activity against Bacillus cereus Gibson 971 after 20 hrs by broth microdilution assay; assay type: functional; conditions: Gibson 971, 20 h
Shigella dysenteriae = assay: Antibacterial activity against Shigella dysenteriae Newcastle 1934 after 20 hrs by broth microdilution assay; assay type: functional; conditions: Newcastle 1934, 20 h; procedure, shortened: as §2
Salmonella typhi = assay: Antibacterial activity against Salmonella typhi Ty2 after 20 hrs by Todd Hewitt broth broth microdilution method; assay type: functional, Salmonella enterica subsp. enterica serovar Typhi str. Ty2; conditions: Salmonella enterica
Rhodococcus erythropolis = assay: Antibacterial activity against Rhodococcus erythropolis SK121 after 20 hrs by broth microdilution assay; assay type: functional; conditions: SK121, 20 h
Procedure, shortened: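 R. erythropolis grown in brain heart infusion broth at 30°C. A 0.5 McFarland suspension diluted 1:100 is treated with serial dilutions from 1 mM or 1 mg/mL DMSO stocks; control antibiotics are in water.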

Acinetobacter baumannii = assay: Antibacterial activity against Acinetobacter baumannii AB5075 after 20 hrs by broth microdilution assay; assay type: functional; conditions: AB5075, 20 h
Listeria monocytogenes = assay: Antibacterial activity against Listeria monocytogenes Gibson after 20 hrs by broth microdilution assay; assay type: functional; procedure, shortened: as §1
Yersinia pestis [11] = assay: Antibacterial activity against Yersinia pestis Kim D2 after 20 hrs by broth microdilution assay; assay type: functional; conditions: Kim D2, 20 h
HepG2 = assay: Cytotoxicity against human HepG2 cells assessed as reduction in cell viability after 72 hrs by MTT assay; assay type: cell-based; conditions: HepG2, 72 h

Structure (SMILES) | MIC (Staphylococcus aureus [1]) [µM] | MIC (Streptococcus pyogenes) [µM] | MIC (Staphylococcus aureus [2]) [µM] | MIC (Staphylococcus aureus [3]) [µM] | MIC (Streptococcus pneumoniae) [µM] | MIC [4] [µM] | MIC (Streptococcus agalactiae) [µM] | MIC (Enterococcus faecium) [µM] | MIC (Escherichia coli) [µM] | MIC (Corynebacterium striatum) [µM] | MIC (Proteus mirabilis) [µM] | MIC (Francisella tularensis) [µM] | MIC [7] [µM] | MIC (Citrobacter freundii) [µM] | MIC (Burkholderia multivorans) [µM] | MIC (Vibrio cholerae) [µM] | MIC (Yersinia pestis [10]) [µM] | MIC (Salmonella typhi) [µM] | MIC (Rhodococcus erythropolis) [µM] | MIC (Acinetobacter baumannii) [µM] | other results
CCN(CC)C(=S)SSc1ccccc1 | 32 (≈ 8.24 µg/mL) | > 32 | 16 (≈ 4.12 µg/mL) | 16 (≈ 4.12 µg/mL) | > 32 | 16 (≈ 4.12 µg/mL) | > 32 | > 32 | – | – | – | – | – | – | – | – | – | – | – | – | –
CCCCCCCSSC(=S)N(CC)CC | 4 (≈ 1.12 µg/mL) | 16 (≈ 4.47 µg/mL) | 4 (≈ 1.12 µg/mL) | 2 (≈ 0.559 µg/mL) | 32 (≈ 8.95 µg/mL) | 4 (≈ 1.12 µg/mL) | > 32 | 8 (≈ 2.24 µg/mL) | > 32 | 16 (≈ 4.47 µg/mL) | > 32 | 16 (≈ 4.47 µg/mL) | > 32 | > 32 | > 32 | > 32 | 32 (≈ 8.95 µg/mL) | > 32 | 16 (≈ 4.47 µg/mL) | > 32 | MIC (Brucella neotomae): > 32 µM; MIC (Burkholderia cepacia): > 32 µM; MIC (Pseudomonas aeruginosa): > 32 µM; MIC (Bacillus anthracis [5]): 1 µM (≈ 0.28 µg/mL); MIC (Bacillus anthracis [6]): 2 µM (≈ 0.559 µg/mL); MIC (Bacillus anthracis [8]): 4 µM (≈ 1.12 µg/mL); MIC (Bacillus anthracis [9]): 2 µM (≈ 0.559 µg/mL); MIC (Yersinia enterocolitica): > 32 µM; MIC (Klebsiella pneumoniae): > 32 µM; MIC (Micrococcus luteus): 16 µM (≈ 4.47 µg/mL); MIC (Bacillus cereus): 1 µM (≈ 0.28 µg/mL); MIC (Shigella dysenteriae): > 32 µM; MIC (Listeria monocytogenes): 4 µM (≈ 1.12 µg/mL); MIC (Yersinia pestis [11]): 32 µM (≈ 8.95 µg/mL)
CCCCCCCCCSSC(=S)N(CC)CC | 8 (≈ 2.46 µg/mL) | 8 (≈ 2.46 µg/mL) | 16 (≈ 4.92 µg/mL) | 8 (≈ 2.46 µg/mL) | 8 (≈ 2.46 µg/mL) | 4 (≈ 1.23 µg/mL) | 32 (≈ 9.84 µg/mL) | 8 (≈ 2.46 µg/mL) | – | – | – | – | – | – | – | – | – | – | – | – | pIC50 (HepG2): 4.26
O=C(O)c1cn(C2CC2)c2cc(N3CCNCC3)c(F)cc2c1=O [CIPROFLOXACIN] | – | – | – | – | – | – | – | – | ≤ 0.5 | > 32 | ≤ 0.5 | ≤ 0.5 | ≤ 0.5 | ≤ 0.5 | 8 (≈ 2.65 µg/mL) | ≤ 0.5 | ≤ 0.5 | ≤ 0.5 | ≤ 0.5 | ≤ 0.5 | MIC (Yersinia pestis [11]): ≤ 0.5 µM
CCCCCCCCCCSSC(=S)N(CC)CC | 16 (≈ 5.15 µg/mL) | 4 (≈ 1.29 µg/mL) | 32 (≈ 10.3 µg/mL) | 16 (≈ 5.15 µg/mL) | 4 (≈ 1.29 µg/mL) | 16 (≈ 5.15 µg/mL) | 16 (≈ 5.15 µg/mL) | 16 (≈ 5.15 µg/mL) | – | – | – | – | – | – | – | – | – | – | – | – | –
CCN(CC)C(=S)SSC1CCCCC1 [CYCLOHEXYL DIETHYLCARBAMO(DITHIOPEROXO)THIOATE] | 32 (≈ 8.43 µg/mL) | 16 (≈ 4.22 µg/mL) | 32 (≈ 8.43 µg/mL) | 16 (≈ 4.22 µg/mL) | > 32 | 32 (≈ 8.43 µg/mL) | > 32 | > 32 | – | – | – | – | – | – | – | – | – | – | – | – | –
CCN(CC)C(=S)SSC | 32 (≈ 6.25 µg/mL) | 32 (≈ 6.25 µg/mL) | 16 (≈ 3.13 µg/mL) | 8 (≈ 1.56 µg/mL) | > 32 | 32 (≈ 6.25 µg/mL) | > 32 | > 32 | > 32 | > 32 | > 32 | 32 (≈ 6.25 µg/mL) | > 32 | > 32 | 32 (≈ 6.25 µg/mL) | 32 (≈ 6.25 µg/mL) | 16 (≈ 3.13 µg/mL) | > 32 | 16 (≈ 3.13 µg/mL) | > 32 | MIC (Brucella neotomae): > 32 µM; MIC (Burkholderia cepacia): > 32 µM; MIC (Pseudomonas aeruginosa): > 32 µM; MIC (Bacillus anthracis [5]): 2 µM (≈ 0.391 µg/mL); MIC (Bacillus anthracis [6]): 4 µM (≈ 0.782 µg/mL); MIC (Bacillus anthracis [8]): 4 µM (≈ 0.782 µg/mL); MIC (Bacillus anthracis [9]): 4 µM (≈ 0.782 µg/mL); MIC (Yersinia enterocolitica): > 32 µM; MIC (Klebsiella pneumoniae): > 32 µM; MIC (Micrococcus luteus): 32 µM (≈ 6.25 µg/mL); MIC (Bacillus cereus): 1 µM (≈ 0.195 µg/mL); MIC (Shigella dysenteriae): > 32 µM; MIC (Listeria monocytogenes): 32 µM (≈ 6.25 µg/mL); MIC (Yersinia pestis [11]): 16 µM (≈ 3.13 µg/mL)
